What was measured:
[1] = molecular target: T1, 5-hydroxytryptamine receptor 6 (Homo sapiens, UniProt P50406); experiment: Inhibition of [3H]LSD binding to human 5-hydroxytryptamine 6 receptor expressed in HEK293 cells; format: cell-based
Procedure, shortened: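 Bound ligand collected on polyethylenimine-pretreated glass fiber filters, washed with 50 mM Tris Cl pH 7.4, counted by liquid scintillation. Nonspecific binding defined with 100 µM serotonin. Competition data fitted by LIGAND; triplicate determinations per point.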

[2] = molecular target: T1, 5-hydroxytryptamine receptor 6; experiment: Antagonist activity against cAMP accumulation in C6 cells expressing 5-hydroxytryptamine 6 receptor; format: functional, cell-based; details: Rattus norvegicus, filed as antagonist
Procedure, shortened: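 C6 cells detached with trypsin 2 h before assay, seeded ~50 000 cells/well. Compounds added with or without forskolin for 30 min. Data are means of at least three separate experiments.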

[3] = molecular target: T1, 5-hydroxytryptamine receptor 6; experiment: Partial agonist activity against cAMP accumulation in C6 cells expressing 5-hydroxytryptamine 6 receptor; format: functional, cell-based; details: Rattus norvegicus, filed as partial agonist
[4] = molecular target: T1, 5-hydroxytryptamine receptor 6; experiment: Agonist activity against cAMP accumulation in C6 cells expressing 5-hydroxytryptamine 6 receptor; format: functional, cell-based; details: Rattus norvegicus, filed as agonist
[5] = molecular target: T1, 5-hydroxytryptamine receptor 6; experiment: Binding affinity for human 5-hydroxytryptamine 6 receptor

T1 sequence (P50406 whole entry): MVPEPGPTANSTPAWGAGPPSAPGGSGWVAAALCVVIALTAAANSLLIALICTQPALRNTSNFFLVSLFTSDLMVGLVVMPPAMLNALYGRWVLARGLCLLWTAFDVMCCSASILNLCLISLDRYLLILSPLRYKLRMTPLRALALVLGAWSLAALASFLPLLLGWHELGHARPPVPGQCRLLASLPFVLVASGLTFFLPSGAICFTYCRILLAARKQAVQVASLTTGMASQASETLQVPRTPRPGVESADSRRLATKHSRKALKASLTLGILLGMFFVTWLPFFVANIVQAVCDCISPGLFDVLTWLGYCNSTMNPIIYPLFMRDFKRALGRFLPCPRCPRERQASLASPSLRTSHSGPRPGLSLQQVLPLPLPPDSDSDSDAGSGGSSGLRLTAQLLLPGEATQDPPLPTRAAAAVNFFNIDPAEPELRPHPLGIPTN

Row | Structure (SMILES) | Ki [1] | Activity [2] | further results
1 | Cc1c(S(=O)(=O)Nc2cccc3c2cc(C)n3CCN(C)C)sc2ccc(Cl)cc12 | 0.0577 µM | Antagonist | 
2 | CN(C)CCn1ccc2c(NS(=O)(=O)c3cccc4ccccc34)cccc21 | 0.0647 µM | Antagonist | 
3 | O=C1OCc2ccccc2N1C1CCN(S(=O)(=O)c2csc3ccccc23)CC1 | 0.126 µM | Antagonist | 
4 | CCN(CC)CCc1c[nH]c2ccc(NS(=O)(=O)c3cccc4c(Cl)cccc34)cc12 | 0.0033 µM |  | Activity [3]: Partial agonist
5 | CCN(CC)C(=O)C(=O)c1c[nH]c2ccc(NS(=O)(=O)c3cccc4ccccc34)cc12 | > 1 µM |  | 
6 | O=S(=O)(CCc1cccc2ccccc12)Nc1ccc2ccn(CCN3CCCC3)c2c1 | 0.195 µM | Antagonist | 
7 | Cc1cccc2c1N(C1CCN(S(=O)(=O)c3csc4ccccc34)CC1)C(=O)OC2 | 0.124 µM | Antagonist | 
8 | CN(C)CCc1c[nH]c2ccc(NS(=O)(=O)c3c(Cl)nc4sccn34)cc12 |  |  | Activity [3]: Partial agonist
9 | CCCN(CCC)CCc1c[nH]c2ccc(NS(=O)(=O)c3sc4ccc(Cl)cc4c3C)cc12 | 0.0005 µM |  | Activity [3]: Partial agonist
10 | CCN(CC)CCn1ccc2cc(NS(=O)(=O)c3cccc4ccccc34)ccc21 | 0.116 µM | Antagonist | 
11 | CCN(CC)CCn1ccc2cc(NS(=O)(=O)c3c(Cl)nc4sccn34)ccc21 | 0.0973 µM | Antagonist | 
12 | Cc1c(S(=O)(=O)Nc2ccc3[nH]cc(C(=O)C(=O)N(C)C)c3c2)sc2ccc(Cl)cc12 | > 1 µM |  | 
13 | O=S(=O)(Nc1ccc2c(ccn2CCN2CCCCC2)c1)c1c(Cl)nc2sccn12 | 0.0314 µM | Antagonist | 
14 | O=S(=O)(Nc1ccc2ccn(CCN3CCCC3)c2c1)c1ccc2ccccc2c1 | 0.101 µM | Antagonist | 
15 | COc1ccc(OC)c(S(=O)(=O)N2CCC(N3C(=O)OCc4cccc(C)c43)CC2)c1 | 0.131 µM | Antagonist | 
16 | Cc1c(S(=O)(=O)Nc2ccc3[nH]cc(CCN(C)C)c3c2)sc2ccc(Cl)cc12 | 0.0001 µM |  | Activity [4]: Agonist
17 | O=S(=O)(Nc1ccc2[nH]cc(CCN3CCOCC3)c2c1)c1ccc2ccccc2c1 | 0.132 µM | Antagonist | 
18 | CCN(CC)C(=O)C(=O)c1c[nH]c2ccc(NS(=O)(=O)c3cccc4cccnc34)cc12 | > 1 µM |  | 
19 | CCN(CC)CCc1c[nH]c2ccc(NS(=O)(=O)c3cc(Cl)cc(Cl)c3)cc12 |  |  | Activity [3]: Partial agonist
20 | CN1CCN(C2Cc3ccccc3Sc3ccc(Cl)cc32)CC1 (centres undefined) [CLOROTEPINE] |  |  | Ki [5]: < 0.05 µM
21 | CC(C)C[C@H]1C(=O)N2CCC[C@H]2[C@]2(O)O[C@](NC(=O)[C@@H]3C=C4c5cccc6[nH]c(Br)c(c56)C[C@H]4N(C)C3)(C(C)C)C(=O)N12 [BROMOCRIPTINE] |  |  | Ki [5]: < 0.05 µM
22 | COc1ccc2c(c1)c(CCN(C)C)cn2S(=O)(=O)c1ccccc1 |  |  | Ki [5]: < 0.05 µM
23 | OCCN1CCN(CCCN2c3ccccc3Sc3ccc(C(F)(F)F)cc32)CC1 [FLUPHENAZINE] |  |  | Ki [5]: < 0.05 µM

Row | Structure (SMILES) | Ki [1] | Activity [2] | further results
24 | O=C1OCc2ccccc2N1C1CCN(S(=O)(=O)c2cccc3ccccc23)CC1 |  | Antagonist | 
25 | CNc1cc(NS(=O)(=O)c2ccc(N)cc2)nc(NC)n1 | 0.0447 µM |  | 
26 | CCc1[nH]c2ccc(OC)cc2c1CCN(C)C |  |  | Ki [5]: < 0.05 µM
27 | CN(C)CCc1c[nH]c2ccc(NS(=O)(=O)c3cccc4ccccc34)cc12 | 0.0008 µM |  | Activity [3]: Partial agonist
28 | CCN(CC)CCc1c[nH]c2ccc(NS(=O)(=O)c3sc4ccc(Cl)cc4c3C)cc12 | 0.0003 µM |  | Activity [4]: Agonist
29 | CN1CC=C(c2cn(S(=O)(=O)c3cccc4ccccc34)c3ccc(F)cc23)CC1 |  |  | Ki [5]: < 0.05 µM
30 | CN(C)CCn1ccc2c(NS(=O)(=O)c3ccc4ccccc4c3)cccc21 | 0.0149 µM | Antagonist | 
31 | CCN(CC)CCc1c[nH]c2ccc(NS(=O)(=O)c3ccc4ccccc4c3)cc12 | 0.0408 µM |  | 
32 | Cc1cc2cc(NS(=O)(=O)c3cccc4ccccc34)ccc2n1CCN(C)C | 0.124 µM | Antagonist | 
33 | CN(C)CCn1ccc2ccc(NS(=O)(=O)c3ccc4ccccc4c3)cc21 |  | Antagonist | 
34 | O=S(=O)(Nc1ccc2[nH]cc(CCN3CCCC3)c2c1)c1cccc2ccccc12 | 0.0045 µM | Antagonist | 
35 | CN(C)CCc1c[nH]c2ccc(NS(=O)(=O)c3ccc4c(Cl)cccc4c3)cc12 | 0.0002 µM | Antagonist | 
36 | Cc1c(S(=O)(=O)Nc2ccc3[nH]cc(CCN4CCCC4)c3c2)sc2ccc(Cl)cc12 | 0.004 µM |  | Activity [3]: Partial agonist
37 | O=S(=O)(Nc1ccc2ccn(CCN3CCCC3)c2c1)c1c(Cl)nc2sccn12 | 0.0522 µM | Antagonist | 
38 | CN(C)CCn1ccc2cc(NS(=O)(=O)c3c(Cl)nc4sccn34)ccc21 |  | Antagonist | 
39 | CN(C)CCn1ccc2cc(NS(=O)(=O)Cc3ccccc3)ccc21 | > 1 µM |  | 
40 | CCCN(CCC)CCc1c[nH]c2ccc(NS(=O)(=O)c3ccc4ccccc4c3)cc12 | 0.0039 µM |  | Activity [3]: Partial agonist
41 | Cc1cccc2c1N(C1CCN(S(=O)(=O)c3cccc4cccnc34)CC1)C(=O)OC2 |  | Antagonist | 
42 | COc1ccc(Br)cc1S(=O)(=O)N1CCC(N2C(=O)OCc3cccc(C)c32)CC1 | > 1 µM |  | 
43 | O=C1OCc2ccccc2N1C1CCN(S(=O)(=O)c2cccc3cccnc23)CC1 |  | Antagonist | 
44 | Cc1cc2cc(NS(=O)(=O)c3ccc4ccccc4c3)ccc2n1CCN(C)C | 0.0858 µM | Antagonist | 
45 | O=S(=O)(Nc1ccc2c(ccn2CCN2CCCC2)c1)c1c(Cl)nc2sccn12 | 0.0098 µM | Antagonist | 
46 | CN(C)CCc1c[nH]c2ccc(NS(=O)(=O)c3ccc(-c4ccccc4)cc3)cc12 | 0.0004 µM |  | Activity [4]: Agonist

Row | Structure (SMILES) | Ki [1] | Activity [2] | further results
47 | Cc1c(S(=O)(=O)Nc2ccc3cc(C)n(CCN(C)C)c3c2)sc2ccc(Cl)cc12 | > 1 µM |  | 
48 | Cc1c(S(=O)(=O)Nc2ccc3ccn(CCN4CCCC4)c3c2)sc2ccc(Cl)cc12 | 0.109 µM | Antagonist | 
49 | CNc1cc(NS(=O)(=O)c2ccc(N)cc2)cc(NC)n1 | 0.0148 µM |  | 
50 | CCN(CC)C(=O)C(=O)c1c[nH]c2ccc(NS(=O)(=O)c3c(Cl)nc4sccn34)cc12 |  | Antagonist | 
51 | CCN(CC)CCc1c[nH]c2ccc(NS(=O)(=O)c3ccc(-c4ccccc4)cc3)cc12 |  |  | Activity [4]: Agonist
52 | CCCCN(CCCC)CCc1c[nH]c2ccc(NS(=O)(=O)c3cccc4ccccc34)cc12 | 0.0072 µM | Antagonist | 
53 | Cc1cccc2c1N(C1CCN(S(=O)(=O)c3cccc4c(N(C)C)cccc34)CC1)C(=O)OC2 | 0.336 µM | Antagonist | 
54 | O=S(=O)(Nc1ccc2[nH]cc(CCN3CCCC3)c2c1)c1ccc2ccccc2c1 | 0.0043 µM |  | Activity [3]: Partial agonist
55 | O=S(=O)(Nc1ccc2c(ccn2CCCN2CCCCC2)c1)c1c(Cl)nc2sccn12 | > 1 µM |  | 
56 | CN(C)C(=O)C(=O)c1c[nH]c2ccc(NS(=O)(=O)c3c(Cl)nc4sccn34)cc12 |  | Antagonist | 
57 | CCN(CC)CCn1ccc2cc(NS(=O)(=O)c3ccc4ccccc4c3)ccc21 | 0.14 µM | Antagonist | 
58 | CN(C)CCn1ccc2cc(NS(=O)(=O)c3ccc4ccccc4c3)ccc21 | 0.0577 µM | Antagonist | 
59 | Cc1cc2cc(NS(=O)(=O)c3c(Cl)nc4sccn34)ccc2n1CCN(C)C | 0.0746 µM | Antagonist | 
60 | Cc1c(S(=O)(=O)Nc2ccc3[nH]cc(CN(C)C)c3c2)sc2ccc(Cl)cc12 | 0.0053 µM | Antagonist | 
61 | O=S(=O)(Nc1ccc2[nH]cc(CCN3CCOCC3)c2c1)c1cccc2ccccc12 | 0.163 µM | Antagonist | 
62 | Cc1c(S(=O)(=O)Nc2ccc3ccn(CCN(C)C)c3c2)sc2ccc(Cl)cc12 |  |  | Activity [3]: Partial agonist
63 | CN1CCC(c2c[nH]c3ccc(NS(=O)(=O)c4cccc5c(Cl)cccc45)cc23)CC1 | 0.0096 µM | Antagonist | 
64 | CN1CCC(c2c[nH]c3ccc(NS(=O)(=O)c4cccc5ccccc45)cc23)CC1 |  | Antagonist | 
65 | CCN(CC)CCCc1c[nH]c2ccc(NS(=O)(=O)c3ccc4ccccc4c3)cc12 | 0.163 µM | Antagonist | 
66 | Cc1c(S(=O)(=O)Nc2ccc3[nH]cc(CCN4CCOCC4)c3c2)sc2ccc(Cl)cc12 | 0.0151 µM | Antagonist | 
67 | O=S(=O)(Nc1ccc2ccn(CCN3CCCC3)c2c1)c1cccc2ccccc12 | 0.0186 µM | Antagonist | 
68 | CN1CCN(C2=Nc3ccccc3Oc3ccc(Cl)cc32)CC1 [LOXAPINE] |  |  | Ki [5]: < 0.05 µM
69 | Cc1c(S(=O)(=O)Nc2ccc3[nH]cc(C4CCN(C)CC4)c3c2)sc2ccc(Cl)cc12 | 0.001 µM | Antagonist | 

— ChEMBL document CHEMBL1145196, “Medicinal chemistry driven approaches toward novel and selective serotonin 5-HT6 receptor ligands” (J Med Chem, 2005)
